Measured values from ChEMBL document CHEMBL1144782, “Isoindolo[2,1-a]quinoxaline derivatives, novel potent antitumor agents with dual inhibition of tubulin polymerization and topoisomerase I” (2008).
“And” between values parts separate entries of the source, which are not always exact repeats. Equal entries are not always repeated.

Columns and labels:
Type in all cases: functional
HOP-92 = test: Antitumor activity against human HOP92 cells; details: for TGI: read-out: pTGI (converted)
Method in brief: (§1)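 Run by the NCI in its in vitro disease-oriented screen of about 60 human tumour cell lines. For each line it reports pGI50 (50% net growth inhibition), pTGI (total growth inhibition) and pLC50 (50% net cell death), each as –log molar concentration. Where an effect was not reached within the tested range, the highest tested concentration was used.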

NCI-H226 = test: Antitumor activity against human NCI-H226 cells; details: for TGI: read-out: pTGI (converted); method in brief: as §1
[1] = Antitumor activity against human NCI-H322 cells; details: for TGI: read-out: pTGI (converted); method in brief: as §1
NCI-H460 [2] = test: Antitumor activity against human NCI-H460 cells; details: for CC50: read-out: Log LC50 (the source's name) (converted); for TGI: read-out: pTGI (converted); method in brief: as §1
COLO 205 = test: Antitumor activity against human COLO205 cells; details: for TGI: read-out: pTGI (converted); method in brief: as §1
HCC 2998 = test: Antitumor activity against human HCC2998 cells; details: for TGI: read-out: pTGI (converted); method in brief: as §1
SF-539 = test: Antitumor activity against human SF539 cells; details: for TGI: read-out: pTGI (converted); method in brief: as §1
SNB-19 = test: Antitumor activity against human SNB19 cells; details: for CC50: read-out: Log LC50 (the source's name) (converted); for TGI: read-out: pTGI (converted); method in brief: as §1
SNB-75 = test: Antitumor activity against human SNB75 cells; details: for TGI: read-out: pTGI (converted); method in brief: as §1
Malme-3M = test: Antitumor activity against human MALME3M cells; details: for CC50: read-out: Log LC50 (the source's name) (converted); for TGI: read-out: pTGI (converted); method in brief: as §1
SK-MEL-28 = test: Antitumor activity against human SKMEL28 cells; details: for CC50: read-out: Log LC50 (the source's name) (converted); for TGI: read-out: pTGI (converted); method in brief: as §1
SK-MEL-5 = test: Antitumor activity against human SKMEL5 cells; details: for TGI: read-out: pTGI (converted); method in brief: as §1
UACC-257 = test: Antitumor activity against human UACC257 cells; details: for TGI: read-out: pTGI (converted)
Method in brief: (§2)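 NCI 60-cell-line screen. Parameters were GI50 (50% net growth inhibition), TGI and LC50, each reported as –log molar concentration. Where an effect was not reached within the tested range, the highest tested concentration was used in the calculation.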

IGROV-1 = test: Antitumor activity against human IGROV1 cells; details: for CC50: read-out: Log LC50 (the source's name) (converted); for TGI: read-out: pTGI (converted); method in brief: as §1
OVCAR-3 = test: Antitumor activity against human OVCAR-3 cells; details: for TGI: read-out: pTGI (converted); method in brief: as §1
OVCAR-5 = test: Antitumor activity against human OVCAR5 cells; details: for TGI: read-out: pTGI (converted); method in brief: as §1
NCI-H460 [3] = test: Cell viability against human NCI-H460 cells at 10 uM
CCRF-CEM [4] = test: Antitumor activity against human CCRF-CEM cells; details: for TGI: read-out: pTGI (converted); method in brief: as §1
MOLT-4 = test: Antitumor activity against human MOLT4 cells; details: for TGI: read-out: pTGI (converted); method in brief: as §1
SN12C = test: Antitumor activity against human SN12C cells; details: for TGI: read-out: pTGI (converted); method in brief: as §1
DU-145 = test: Antitumor activity against human DU145 cells; details: for CC50: Homo sapiens, DU-145, read-out: Log LC50 (the source's name) (converted); method in brief: as §1
MDA-MB-435 = test: Antitumor activity against human MDA-MB-435 cells; details: for TGI: read-out: pTGI (converted); method in brief: as §1
MCF7 = test: Growth inhibition of human multidrug-resistant MCF7 cells after 72 hrs by MTT assay; details: MCF7, 72 h
Method in brief: (§3)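 Growth inhibition by MTT after 72 h incubation. Resistant sublines: LoVoDoxo and MCF-7 MDR were kept in 0.1 µg/mL doxorubicin; CEMVbl-100 was selected against vinblastine. GI50 given as mean ± SEM of three independent experiments. Resistance index is resistant-line GI50 over parental GI50.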

CCRF-CEM [5] = test: Growth inhibition of human vinblastine-resistant CEM cells after 72 hrs by MTT assay; method in brief: as §3
CCRF-CEM [6] = test: Resistance index, Ratio of GI50 for human vinblastine-resistant CEM cells to GI50 for human CEM cells
UO-31 = test: Antitumor activity against human UO31 cells; method in brief: as §2

Cc1cccc2c1[nH]c(=O)c1c3ccccc3cn21
GI50 (HOP-92): 3.98 µM
LC50 (HOP-92): > 100 µM
TGI (HOP-92): 32.4 µM
GI50 (NCI-H226): 3.24 µM
LC50 (50% net cell kill) (NCI-H226): > 100 µM
TGI (NCI-H226): 27.5 µM
GI50 [1]: 13.5 µM
LC50 (50% net cell death) [1]: > 100 µM
TGI [1]: 45.7 µM
GI50 (NCI-H460 [2]): 1.91 µM
CC50 (NCI-H460 [2]): 31.6 µM
TGI (NCI-H460 [2]): 10 µM
GI50 (COLO 205): 7.41 µM
LC50 (COLO 205): > 100 µM
TGI (COLO 205): 34.7 µM
GI50 (HCC 2998): 4.57 µM
LC50 (HCC 2998): 40.7 µM
TGI (HCC 2998): 16.2 µM
GI50 (SF-539): 3.89 µM
LC50 (50% net cell kill) (SF-539): 40.7 µM
TGI (SF-539): 15.8 µM
GI50 (SNB-19): 15.5 µM
CC50 (SNB-19): > 100 µM
TGI (SNB-19): 47.9 µM
GI50 (SNB-75; Homo sapiens, SNB-75): 30.9 µM
LC50 (SNB-75; Homo sapiens, SNB-75): > 100 µM
TGI (SNB-75; Homo sapiens, SNB-75): > 100 µM
GI50 (Malme-3M): 8.32 µM
CC50 (Malme-3M): 67.6 µM
TGI (Malme-3M): 24.5 µM
GI50 (SK-MEL-28): 6.92 µM
CC50 (SK-MEL-28): > 100 µM
TGI (SK-MEL-28): > 100 µM
GI50 (SK-MEL-5): 11.7 µM
LC50 (SK-MEL-5): 49 µM
TGI (SK-MEL-5): 24 µM
GI50 (UACC-257): 16.6 µM
LC50 (UACC-257): > 100 µM
TGI (UACC-257): 93.3 µM
GI50 (IGROV-1): 3.72 µM
CC50 (IGROV-1): > 100 µM
TGI (IGROV-1): > 100 µM
GI50 (OVCAR-3): 4.79 µM
LC50 (50% net cell death) (OVCAR-3): > 100 µM
TGI (OVCAR-3): 28.2 µM
GI50 (OVCAR-5): 17.8 µM
LC50 (50% net cell death) (OVCAR-5): > 100 µM
TGI (OVCAR-5): 66.1 µM
Activity (NCI-H460 [3]): 2%
GI50 (CCRF-CEM [4]): 1.2 µM
LC50 (CCRF-CEM [4]): 74.1 µM
TGI (CCRF-CEM [4]): 12.6 µM
GI50 (MOLT-4): 1.82 µM
LC50 (MOLT-4): 20.9 µM
TGI (MOLT-4): 5.62 µM
GI50 (SN12C): 1.82 µM
LC50 (SN12C): > 100 µM
TGI (SN12C): 19.1 µM
GI50 (DU-145): 5.25 µM and 17.4 µM
CC50 (DU-145): 41.7 µM
GI50 (MDA-MB-435): 3.16 µM
LC50 (50% net cell death) (MDA-MB-435): 95.5 µM
TGI (MDA-MB-435): 11.5 µM
GI50 (MCF7): 8.1 µM
GI50 (CCRF-CEM [5]): 3 µM
RatioGI50 (CCRF-CEM [6]): 1.04

O=c1[nH]c2ccccc2n2cc3ccccc3c12
GI50 (HOP-92): 3.98 µM
LC50 (HOP-92): 51.3 µM
TGI (HOP-92): 18.6 µM
GI50 (NCI-H226): 2.88 µM
LC50 (50% net cell kill) (NCI-H226): 55 µM
TGI (NCI-H226): 13.8 µM
GI50 [1]: 24 µM
LC50 (50% net cell death) [1]: 89.1 µM
TGI [1]: 46.8 µM
GI50 (NCI-H460 [2]): 7.76 µM
CC50 (NCI-H460 [2]): > 100 µM
TGI (NCI-H460 [2]): > 100 µM
GI50 (COLO 205): 4.57 µM
LC50 (COLO 205): > 100 µM
TGI (COLO 205): > 100 µM
GI50 (HCC 2998): 5.89 µM
LC50 (HCC 2998): 57.5 µM
TGI (HCC 2998): 20.9 µM
GI50 (SF-539): 5.13 µM
LC50 (50% net cell kill) (SF-539): 75.9 µM
TGI (SF-539): 22.4 µM
GI50 (SNB-19): 8.91 µM
CC50 (SNB-19): > 100 µM
TGI (SNB-19): > 100 µM
GI50 (SNB-75): 13.5 µM and 1.91 µM
LC50 (SNB-75; Homo sapiens, SNB-75): > 100 µM
TGI (SNB-75; Homo sapiens, SNB-75): 74.1 µM
GI50 (Malme-3M): 25.1 µM
CC50 (Malme-3M): 85.1 µM
TGI (Malme-3M): 46.8 µM
GI50 (SK-MEL-28): 22.4 µM
CC50 (SK-MEL-28): > 100 µM
TGI (SK-MEL-28): > 100 µM
GI50 (SK-MEL-5): 1.91 µM
LC50 (SK-MEL-5): 60.3 µM
TGI (SK-MEL-5): 14.8 µM
GI50 (UACC-257): 15.1 µM
LC50 (UACC-257): 72.4 µM
TGI (UACC-257): 33.1 µM
GI50 (IGROV-1): 10.2 µM
CC50 (IGROV-1): 63.1 µM
TGI (IGROV-1): 25.7 µM
GI50 (OVCAR-3): 18.6 µM
LC50 (50% net cell death) (OVCAR-3): 72.4 µM
TGI (OVCAR-3): 36.3 µM
GI50 (OVCAR-5): 10.5 µM
LC50 (50% net cell death) (OVCAR-5): > 100 µM
TGI (OVCAR-5): 35.5 µM
Activity (NCI-H460 [3]): 0%
GI50 (CCRF-CEM [4]): 5.89 µM
LC50 (CCRF-CEM [4]): > 100 µM
TGI (CCRF-CEM [4]): 60.3 µM
GI50 (MOLT-4): 3.63 µM
LC50 (MOLT-4): > 100 µM
TGI (MOLT-4): 8.71 µM
GI50 (SN12C): 1.66 µM
LC50 (SN12C): 31.6 µM
TGI (SN12C): 6.31 µM
GI50 (UO-31): 12.6 µM
CC50 (UO-31; read-out: Log LC50 (the source's name) (converted)): 56.2 µM
TGI (UO-31; read-out: pTGI (converted)): 26.9 µM
GI50 (DU-145): 7.59 µM and 38 µM
CC50 (DU-145): > 100 µM
GI50 (MDA-MB-435): 16.2 µM
LC50 (50% net cell death) (MDA-MB-435): 58.9 µM
TGI (MDA-MB-435): 30.9 µM
GI50 (MCF7): 10.6 µM
GI50 (CCRF-CEM [5]): 3.8 µM
RatioGI50 (CCRF-CEM [6]): 0.8
